Test results from ChEMBL document CHEMBL4007441, “Novel Design of Heptad Amphiphiles To Enhance Cell Selectivity, Salt Resistance, Antibiofilm Properties and Their Membrane-Disruptive Mechanism” (J Med Chem, 2017).
Calls of active or inactive are those of the source. The rule behind the calls is not given here.

How the values were obtained:
Pseudomonas aeruginosa [1] = assay: Antibacterial activity against Pseudomonas aeruginosa ATCC 27853 after 18 hrs by broth microdilution method; format: functional; settings: ATCC 27853, 18 h
Procedure, shortened: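 Broth microdilution in Mueller-Hinton broth. Exponential-phase bacteria (37 °C, 220 rpm shaking) were diluted to about 1 × 10^6 CFU/mL and mixed 1:1 with two-fold serial peptide dilutions. MIC is the lowest concentration with no visible turbidity after 18 h at 37 °C. Controls were uninoculated MHB and untreated culture. Run at least three times, two replicates each.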

Pseudomonas aeruginosa [2] = assay: Antibacterial activity against Pseudomonas aeruginosa 26305 clinical isolate after 18 hrs by broth microdilution method; format: functional; settings: Pseudomonas aeruginosa, 26305, 18 h
Pseudomonas aeruginosa [3] = assay: Antibacterial activity against Pseudomonas aeruginosa ATCC 27853 assessed as induction of outer membrane permeabilization by measuring NPN uptake by spectrofluorophotometric analysis; format: functional
Procedure, shortened: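 Exponential-phase cells were washed in HEPES pH 7.4 with 5 mM glucose and diluted to about 10^5 CFU/mL. NPN was added at 10 µM final, then peptide at varying concentrations. Fluorescence (ex 350/em 420 nm) was followed to plateau. Values are % NPN uptake relative to polymyxin B at 10 mg/L (100%). Three experiments, duplicates.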

Lipopolysaccharide (LPS) = assay: Binding affinity to Pseudomonas aeruginosa ATCC 27853 LPS by SPR spectroscopic analysis
Procedure, shortened: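 Biacore SPR. Peptides were amine-coupled to CM5 chips at 20 µg/mL in 10 mM acetate pH 6.0, giving about 1300 RU. LPS at 3.125–12.5 µg/mL in 20 mM Tris/100 mM NaCl pH 7.4 was flowed at 10 µL/min. Surfaces were regenerated with 50 mM NaOH plus 0.05% SDS. Three independent runs.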

RAW264.7 [4] = assay: Downregulation of LPS-induced TNF-alpha mRNA expression in mouse RAW264.7 cells at 10 mg/L after 18 hrs by real-time PCR analysis; format: functional, cell-based
Procedure, shortened: (§1)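 qRT-PCR: RAW264.7 cells were stimulated with LPS (100 ng/mL) with or without peptide at 10 mg/L for 18 h at 37 °C. Total RNA was taken up with TRIzol. Transcript levels were normalized to GAPDH and expressed as fold change versus untreated cells. Three experiments, triplicates each.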

RAW264.7 [5] = assay: Downregulation of LPS-induced IL-6 mRNA expression in mouse RAW264.7 cells at 10 mg/L after 18 hrs by real-time PCR analysis; format: functional, cell-based; procedure, shortened: as §1
RAW264.7 [6] = assay: Downregulation of LPS-induced IL-1beta mRNA expression in mouse RAW264.7 cells at 10 mg/L after 18 hrs by real-time PCR analysis; format: functional, cell-based; procedure, shortened: as §1
Pseudomonas aeruginosa [7] = assay: Antibacterial activity against Pseudomonas aeruginosa ATCC 27853 after 18 hrs in presence of NaCl by broth microdilution method; format: functional; settings: ATCC 27853, 18 h
Procedure, shortened: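 Broth microdilution MIC against ATCC 27853 in Mueller-Hinton broth with added salt at final concentrations: NaCl 150 mM, KCl 4.5 mM, NH4Cl 6 µM, ZnCl2 8 µM, FeCl3 4 µM. Inoculum about 1 × 10^6 CFU/mL from exponential phase, mixed 1:1 with two-fold peptide dilutions. MIC read as no visible turbidity after 18 h at 37 °C.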

Pseudomonas aeruginosa [8] = assay: Antibacterial activity against Pseudomonas aeruginosa ATCC 27853 assessed as induction of cytoplasmic membrane depolarization after 90 min incubation under dark condition by diSC3-5 dye-based fluorescence analysis; format: functional
Procedure, shortened: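 Exponential-phase cells were washed three times in 5 mM HEPES (pH 7.4). diSC3-5 (0.4 µM final) and KCl (0.1 M final) were added, then the cells were incubated 90 min at 37 °C in the dark. Peptide at a range of concentrations was added and fluorescence followed at ex 622/em 670 nm. Three independent experiments, duplicates each.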

Pseudomonas aeruginosa [9] = assay: Antibacterial activity against Pseudomonas aeruginosa ATCC 27853 assessed as induction of membrane distortion at MIC after 1 hr by SEM analysis; format: functional
Procedure, shortened: (§2)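 For SEM, exponential-phase cells were washed in PBS pH 7.4, set to OD600 0.2 and exposed to 1 × MIC for 60 min at 37 °C. They were fixed in 2.5% glutaraldehyde at 4 °C overnight, dehydrated through graded ethanol and tert-butanol, dried, gold-coated and imaged. Untreated control. At least three repeats, duplicates.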

Pseudomonas aeruginosa [10] = assay: Antibacterial activity against Pseudomonas aeruginosa ATCC 27853 assessed as induction of membrane damage at MIC after 1 hr by SEM analysis; format: functional; procedure, shortened: as §2
Pseudomonas aeruginosa [11] = assay: Antibacterial activity against Pseudomonas aeruginosa ATCC 27853 assessed as induction of membrane corrugation at MIC after 1 hr by SEM analysis; format: functional; procedure, shortened: as §2
Pseudomonas aeruginosa [12] = assay: Antibacterial activity against Pseudomonas aeruginosa ATCC 27853 assessed as induction of membrane damage at MIC after 1 hr by TEM analysis; format: functional
Procedure, shortened: (§3)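 For TEM, exponential-phase cells were washed in PBS pH 7.4, adjusted to OD600 0.2 and treated at 1 × MIC for 60 min at 37 °C. Fixation was 2.5% glutaraldehyde at 4 °C overnight, then 2% osmium tetroxide for 70 min. Samples went through a graded ethanol series, ethanol/acetone and acetone before imaging. Untreated control.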

Pseudomonas aeruginosa [13] = assay: Antibacterial activity against Pseudomonas aeruginosa ATCC 27853 assessed as induction of intracellular content dispersion at MIC after 1 hr by TEM analysis; format: functional, cell-based; procedure, shortened: as §3
Pseudomonas aeruginosa [14] = assay: Antibacterial activity against Pseudomonas aeruginosa ATCC 27853 assessed as induction of membrane integrity disruption at MIC after 15 mins by PI-staining based flow cytometry (reference value: 4.7%)

Row | Substance | MIC (Pseudomonas aeruginosa [1]) | MIC (Pseudomonas aeruginosa [2]) | Activity (Pseudomonas aeruginosa [3]) | Activity (Lipopolysaccharide (LPS)) | Activity (RAW264.7 [4]) | Activity (RAW264.7 [5]) | Activity (RAW264.7 [6]) | MIC (Pseudomonas aeruginosa [7]) | Activity (Pseudomonas aeruginosa [8]) | Activity (Pseudomonas aeruginosa [9]) | Activity (Pseudomonas aeruginosa [10]) | Activity (Pseudomonas aeruginosa [11]) | Activity (Pseudomonas aeruginosa [12]) | Activity (Pseudomonas aeruginosa [13]) | Activity (Pseudomonas aeruginosa [14])
1 | H-LRRLRRRWWRRRLRRL-NH2 | 8 µg/mL | 8 µg/mL | Dose-dependent effect | Dose-dependent effect | Active | Active | Active | 16 µg/mL | – | – | – | – | – | – | –
2 | H-LRRLRRRWWWRRRLRRL-NH2 | 4 µg/mL | 4 µg/mL | Dose-dependent effect | Dose-dependent effect | Active | Active | Active | 8 µg/mL | Dose-dependent effect | Active | Active | Active | Active | Active | 99.5%
